For data set [1], the system named is Staphylococcus aureus. The data set can be described thus: Antibacterial activity against Staphylococcus aureus CIP 65.6 after 18 hrs by broth microdilution method. Type of data set: functional. As to conditions: CIP 65.6, 18 h. The essentials: (§1)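 MIC by broth microdilution per ISO 20776-1:2006 and CLSI M07-A8. Inoculum 10^6 cfu/ml in Mueller-Hinton broth with compound serially diluted, final concentrations 2 to 128 ug/ml, duplicate rows, no-drug growth control. Incubation 18 h at 37 °C. MIC taken as lowest concentration giving complete inhibition of visible growth. Each compound tested at least twice.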

Data set [2] concerns Staphylococcus aureus. The data set is described as follows: Antibacterial activity against Staphylococcus aureus ATCC 29213 after 18 hrs by broth microdilution method. Type of data set: functional. As to conditions: ATCC 29213, 18 h. The essentials: as §1
The test system of data set [3] is Staphylococcus epidermidis. The data set can be described thus: Antibacterial activity against Staphylococcus epidermidis CIP 103627 after 18 hrs by broth microdilution method. The note with it: CIP 103627, 18 h. Type of data set: functional. The essentials: as §1
Data set [4] deals with HCT-116. The data set is described as follows: Cytotoxicity against human HCT116 cells at 10 uM. The class given is cell-based. The note with it: hct-116, 10 µM.
For data set [5], the system named is Staphylococcus aureus. The data set is described as follows: Antibacterial activity against Staphylococcus aureus ATCC 9144 after 18 hrs by broth microdilution method. Type of data set: functional. As to conditions: ATCC 9144, 18 h. In short, it runs like this:
as §1

The test system of data set [6] is KB. The data set is described as follows: Cytotoxicity against human KB cells at 10 uM. Type of data set: cell-based.
The subject of data set [7] is MRC5. The data set can be described thus: Cytotoxicity against human MRC5 cells at 1 uM. Type of data set: cell-based. As to conditions: mrc5, 1 µM.
For data set [8], the system named is Staphylococcus aureus. The data set can be described thus: Antibacterial activity against Staphylococcus aureus ATCC 6538 after 18 hrs by broth microdilution method. As to conditions: ATCC 6538, 18 h. Type of data set: functional. In short, it runs like this:
as §1

Data set [9] deals with Staphylococcus aureus. The data set is described as follows: Antibacterial activity against Staphylococcus aureus CIP 103428 after 18 hrs by broth microdilution method. Type of data set: functional. As to conditions: CIP 103428, 18 h. In short, it runs like this:
as §1

Data set [10] deals with HCT-116. The data set is described as follows: Cytotoxicity against human HCT116 cells at 1 uM. Type of data set: cell-based. As to conditions: hct-116, 1 µM.
The test system of data set [11] is Staphylococcus epidermidis. The data set can be described thus: Antibacterial activity against Staphylococcus epidermidis CIP 81.55 after 18 hrs by broth microdilution method. The note with it: CIP 81.55, 18 h. Type of data set: functional. In short, it runs like this: as §1
In data set [12] the test system is Staphylococcus epidermidis. The data set can be described thus: Antibacterial activity against Staphylococcus epidermidis ATCC 12228 after 18 hrs by broth microdilution method. Type of data set: functional. As to conditions: ATCC 12228, 18 h. The essentials: as §1
Data set [13] deals with MRC5. The data set is described as follows: Cytotoxicity against human MRC5 cells at 10 uM. The class given is cell-based. As to conditions: mrc5, 10 µM.
The subject of data set [14] is Staphylococcus aureus. The data set is described as follows: Antibacterial activity against Staphylococcus aureus ATCC 25923 after 18 hrs by broth microdilution method. The class given is functional. The note with it: ATCC 25923, 18 h. In short, it runs like this: as §1
In data set [15] the test system is KB. The data set can be described thus: Cytotoxicity against human KB cells at 1 uM. The class given is cell-based.

The structures appear in SMILES notation. Values after ≈ are worked out from the molar mass of the structure shown.

As for `CC(C)CC(c1c[nH]c2ccccc12)N(O)Cc1ccccc1` (stereo not given), the MIC in the data set with Staphylococcus aureus [1] was found to be 32 mg/L (≈ 104 µM); against Staphylococcus aureus [2], 32 mg/L (≈ 104 µM); in data set [3], 16 mg/L (≈ 51.9 µM); in the data set with Staphylococcus aureus [5], 32 mg/L (≈ 104 µM); against Staphylococcus aureus [8], 32 mg/L (≈ 104 µM); in the data set with Staphylococcus aureus [9] it was 32 mg/L (≈ 104 µM). The MIC in data set [11] was found to be 16 mg/L (≈ 51.9 µM); in [12], 16 mg/L (≈ 51.9 µM); in the data set with Staphylococcus aureus [14], 32 mg/L (≈ 104 µM). For the same compound, the Activity result with HCT-116 [4], with KB [6], in the data set on MRC5 [7], in the data set on HCT-116 [10], with MRC5 [13] and in the data set on KB [15] was “Non-toxic” each time.

In the case of `CC(C)CC(NO)c1c[nH]c2ccc(Br)cc12` (stereo not given), the MIC was 32 mg/L (≈ 108 µM) with Staphylococcus aureus [1]; 32 mg/L (≈ 108 µM) against Staphylococcus aureus [2]; 16 mg/L (≈ 53.8 µM) in data set [3]; 32 mg/L (≈ 108 µM) against Staphylococcus aureus [5]; 32 mg/L (≈ 108 µM) with Staphylococcus aureus [8]; 32 mg/L (≈ 108 µM) in the data set with Staphylococcus aureus [9]. The MIC is 16 mg/L (≈ 53.8 µM) in data set [11], 16 mg/L (≈ 53.8 µM) in data set [12] and 32 mg/L (≈ 108 µM) with Staphylococcus aureus [14]. Also, the Activity result in the data set with HCT-116 [4], with KB [6], in the data set on MRC5 [7], with HCT-116 [10], in the data set with MRC5 [13] and in the data set on KB [15] was “Non-toxic” in each case.

Turning to `CC(C)CC(NO)c1c[nH]c2ccc(Cl)cc12` (stereo not given), the MIC in the data set on Staphylococcus aureus [1] was 16 mg/L (≈ 63.3 µM); against Staphylococcus aureus [2], 16 mg/L (≈ 63.3 µM); in [3], 32 mg/L (≈ 127 µM); in the data set on Staphylococcus aureus [5], 16 mg/L (≈ 63.3 µM); against Staphylococcus aureus [8], 16 mg/L (≈ 63.3 µM); in the data set with Staphylococcus aureus [9] it was 16 mg/L (≈ 63.3 µM). Also, the figures for the MIC (in [11]; in data set [12]; against Staphylococcus aureus [14]) were 32 mg/L (≈ 127 µM), 32 mg/L (≈ 127 µM) and 16 mg/L (≈ 63.3 µM), respectively. The Activity result in the data set with HCT-116 [4], in the data set with KB [6], in the data set on MRC5 [7], in the data set with HCT-116 [10], in the data set with MRC5 [13] and with KB [15] was “Non-toxic” throughout.

In the case of `CC(C)CC(NO)c1c[nH]c2ccccc12` (stereo not given), the MIC is 64 mg/L (≈ 293 µM) in the data set on Staphylococcus aureus [1]; 64 mg/L (≈ 293 µM) in the data set on Staphylococcus aureus [2]; 32 mg/L (≈ 147 µM) in [3]; 64 mg/L (≈ 293 µM) against Staphylococcus aureus [5]; 64 mg/L (≈ 293 µM) against Staphylococcus aureus [8]; 64 mg/L (≈ 293 µM) with Staphylococcus aureus [9]. Also, the MIC was 32 mg/L (≈ 147 µM) in [11], 32 mg/L (≈ 147 µM) in data set [12] and 64 mg/L (≈ 293 µM) with Staphylococcus aureus [14]. The Activity entry in the data set on HCT-116 [4], with KB [6], in the data set on MRC5 [7], with HCT-116 [10], with MRC5 [13] and with KB [15] was “Non-toxic” throughout.

As to `CC(C)CC(NO)c1c[nH]c2ccc(F)cc12` (stereo not given), the MIC (in the data set on Staphylococcus aureus [1]; in the data set on Staphylococcus aureus [2]; in [3]; in the data set with Staphylococcus aureus [5]; in the data set on Staphylococcus aureus [8]; against Staphylococcus aureus [9]) was 32 mg/L (≈ 135 µM) in each case. For the same compound, the MIC (in [11]; in data set [12]; in the data set on Staphylococcus aureus [14]) was 32 mg/L (≈ 135 µM) throughout. In addition, the Activity entry with HCT-116 [4], with KB [6], in the data set on MRC5 [7], with HCT-116 [10], with MRC5 [13] and in the data set on KB [15] was “Non-toxic” each time.

Regarding `CC(NO)c1c[nH]c2ccc(I)cc12` (stereo not given), the MIC in the data set on Staphylococcus aureus [1] turned out to be 64 mg/L (≈ 212 µM); against Staphylococcus aureus [2], 64 mg/L (≈ 212 µM); in data set [3] it was 32 mg/L (≈ 106 µM); in the data set on Staphylococcus aureus [5], 64 mg/L (≈ 212 µM); in the data set on Staphylococcus aureus [8], 64 mg/L (≈ 212 µM); in the data set on Staphylococcus aureus [9], 64 mg/L (≈ 212 µM). For the same compound, the values for the MIC (in [11]; in [12]; against Staphylococcus aureus [14]) were 32 mg/L (≈ 106 µM), 32 mg/L (≈ 106 µM) and 64 mg/L (≈ 212 µM), respectively. Moreover, the Activity entry in the data set on HCT-116 [4], with KB [6], with MRC5 [7], with HCT-116 [10], in the data set on MRC5 [13] and in the data set on KB [15] was “Non-toxic” in each case.

Values taken from ChEMBL document CHEMBL1777764, “Synthesis and evaluation of 1-(1H-indol-3-yl)ethanamine derivatives as new antibacterial agents” (Bioorg Med Chem, 2011).
